# Published values collected from several papers.
# Lines come from different studies, so protocols differ.
# CDK4 with cyclin D3: Cyclin-dependent kinase 4, with cyclin D3 (CDK4, Homo sapiens, UniProt P11802)
# CDK4 with cyclin D1: Cyclin-dependent kinase 4, with cyclin D1 (CDK4, Homo sapiens, UniProt P11802)
# CDK4: Cyclin-dependent kinase 4 (CDK4, Homo sapiens, UniProt P11802)
Compound,target,observed,action,method,tested at,quantity,result
CC(C)(C)c1nc2c(s1)c1nc(N)ncc1c1ccc(NS(=O)(=O)c3c(F)cccc3F)c(F)c12,CDK4 with cyclin D3,enzyme activity,inhibitor,radiometric,1 µM,remaining activity,100%
O=C1NC(=O)c2cc(Nc3ccc(F)cc3)c(Nc3ccc(F)cc3)cc21,CDK4 with cyclin D3,cell-free assay,,,0.5 µM,remaining signal,99%
CN(C)c1nccc(-c2cnn3ncccc23)n1,CDK4 with cyclin D1,binding,,,1 µM,remaining binding,100%
N#CCCc1ccc2c(c1)-c1[nH]c3ccc([N+](=O)[O-])cc3c1CC(=O)N2,CDK4 with cyclin D1,cell-free assay,,,0.5 µM,remaining signal,11.8%
N#Cc1ccc(Nc2ccc3[nH]c(=O)[nH]c3c2)c(Cl)c1,CDK4,cell-free assay,,competition with immobilised ligand,1 µM,remaining binding,100%
Nc1ncnc2occ(-c3ccc(NC(=O)Nc4cc(C(F)(F)F)ccc4F)cc3)c12,CDK4,cell-free assay,inhibitor,,20 µM,remaining signal,29%
N[C@H]1CCN(c2nccc(-c3cnn4ncccc34)n2)C1,CDK4 with cyclin D1,binding,,,1 µM,remaining binding,100%
O=C(c1ccc(F)cc1)[C@H]1Cc2c(cc([N+](=O)[O-])cc2[N+](=O)[O-])[C@H](O)[C@]12C(=O)Nc1ccccc12,CDK4,cell-free assay,inhibitor,TR-FRET,1 µM,inhibition,23.2%
CCCCN(CCCC)C(=O)CN1C[C@@H](c2cc(OC)c3c(c2)OCO3)[C@H](C(=O)O)[C@H]1CC(C)(C)CCC,CDK4 with cyclin D3,cell-free assay,,competition with immobilised ligand,1 µM,remaining binding,92.7%
Cc1sc(C(=O)NC2COC2)cc1-n1cc(NC(=O)Nc2c(F)cccc2Cl)cn1,CDK4 with cyclin D3,enzyme activity,inhibitor,,10 µM,remaining activity,96.5%
CCN(CC)CCNC(=O)c1c(C)[nH]c(/C=C2\C(=O)Nc3ccc(F)cc32)c1C,CDK4 with cyclin D3,cell-free assay,,,0.5 µM,remaining signal,93%
Cc1cnc(NC2CCOCC2)nc1-n1cnc(C(=O)NC(CN)c2cc(F)cc(Cl)c2)c1 (stereo not drawn),CDK4 with cyclin D3,enzyme activity,inhibitor,radiometric,1 µM,remaining activity,6%
CCOCCn1cc(C(=O)Nc2ccc(-n3nc(-c4cccnc4)cc3C(F)(F)F)cn2)ccc1=O,CDK4,cell-free assay,,competition with immobilised ligand,1 µM,remaining binding,87%
CC1CCCN1c1nccc(-c2cnn3ncccc23)n1 (stereo not drawn),CDK4,binding,,,1 µM,remaining binding,100%
CS(=O)(=O)NCC[C@H](NC(=O)c1cncc2c1cnn2-c1ccc(F)cc1)c1ccnc(S(C)(=O)=O)c1,CDK4,cell-free assay,,competition with immobilised ligand,1 µM,remaining binding,100%
O=C(c1ccc(Cl)c(Cl)c1)[C@H]1Cc2c(cc([N+](=O)[O-])cc2[N+](=O)[O-])[C@H](O)[C@]12C(=O)Nc1ccccc12,CDK4,cell-free assay,inhibitor,TR-FRET,1 µM,inhibition,18.5%
Oc1cccc(-c2nc(N3CCOCC3)c3oc4ncccc4c3n2)c1,CDK4 with cyclin D3,cell-free assay,,,0.5 µM,remaining signal,92.5%
CS(=O)(=O)c1cc(C2(NC(=O)c3cncc4c3cnn4-c3ccc(F)cc3)CC2)ccn1,CDK4 with cyclin D3,cell-free assay,,competition with immobilised ligand,1 µM,remaining binding,100%
